The text below walks through data of ChEMBL document CHEMBL5226322, “Harnessing the Role of HDAC6 in Idiopathic Pulmonary Fibrosis: Design, Synthesis, Structural Analysis, and Biological Evaluation of Potent Inhibitors” (J Med Chem, 2021).

Converted amounts (≈) assume the structure as drawn. The source made the active and inactive calls. The rule behind the calls is not given here.

Data set [1] can be described thus: Metabolic stability in human liver microsome assessed as half life at 5 uM in presence of NADPH incubated up to 60 mins by HPLC analysis. The format is ADME. The following applies: microsomes, 1 h.
A short description of data set [2]: Solubility of the compound at pH 7.4 PBS buffer incubated for 24 hrs by HPLC-UV analysis. The format is physicochemical. The following applies: pH 7.4, 24 h. In a few lines: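 Compound from 10 mM DMSO stock diluted to 250 μM (2.5% DMSO), either in 50 mM acetic acid (pH 3.0) or in 50 mM aqueous PBS (pH 7.4). Shaken 24 h at 25 °C, PTFE-filtered and diluted 1:2. Quantified by RP-18 HPLC-UV at 254 nm against a 250 μM standard in MeCN/water. Run in triplicate and averaged.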

Data set [3] relates to NIH3T3. Put plainly: Cytotoxicity in mouse NIH3T3 cells assessed as reduction in cell viability at 15 uM incubated for 24 hrs by neutral red uptake method based UV/visible spectrophotometer analysis. The format is toxicity. The following applies: nih3t3, 24 h. In a few lines: (§1)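 NIH3T3 mouse fibroblasts grown in DMEM with 10% FCS, L-glutamine/pen-strep and non-essential amino acids (37 °C, 5% CO2). Exposed 24 h to compound diluted from a DMSO stock into medium. Viability measured by Neutral Red uptake: 3 h in NR medium, then acetic acid/ethanol desorb, absorbance at 540 nm. Student's t-test, p<0.05.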

Data set [4] has as its system NIH3T3. The experiment in a line: Cytotoxicity in mouse NIH3T3 cells assessed as reduction in cell viability at 25 uM incubated for 24 hrs by neutral red uptake method based UV/visible spectrophotometer analysis. In kind it is toxicity. The following applies: nih3t3, 24 h. The gist of the method: as §1
Data set [5] relates to Heart. Put plainly: Cardiotoxicity in Langendorff-perfused Sprague-Dawley rat heart assessed as effect on HR at 0.01 uM by ECG analysis (reference value: 235.7 +/-8.3 bpm). In kind it is toxicity, tissue-based.
The subject of data set [6] is Heart. Put plainly: Cardiotoxicity in Langendorff-perfused Sprague-Dawley rat heart assessed as effect on QT interval time at 0.01 uM by ECG analysis (reference value: 76.2 +/-2.9 milliseconds). In kind it is toxicity, tissue-based.
A short description of data set [7]: Toxicity in zebra fish embryo assessed as visual capacity changes at 1 to 100 uM […] by optokinetic reflex assay. More on the design: species or system Danio rerio. Particulars: zebrafish, dose 1-100 µM. The gist of the method: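 Wildtype Tübingen larvae at 28.5 °C were exposed from 3 days old for 2 days to 1–100 µM (1, 10, 25, 50, 100) in embryo medium, against 0.1% DMSO vehicle. 8 larvae per group. Visual function was then tested by optokinetic reflex at 2 days post-treatment, on 5-day-old larvae.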

Data set [8] relates to NIH3T3. Put plainly: Cytotoxicity in mouse NIH3T3 cells assessed as reduction in cell viability at 5 uM incubated for 24 hrs by neutral red uptake method based UV/visible spectrophotometer analysis. The format is toxicity. The following applies: nih3t3, 24 h. In a few lines:
(§2)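 NIH3T3 fibroblasts grown in DMEM with 10% FCS, L-glutamine/pen-strep and non-essential amino acids at 37 °C, 5% CO2. Monolayers exposed 24 h to compound diluted from a DMSO stock into medium. Neutral Red medium then added for 3 h at 37 °C. Dye extracted with acetic acid/ethanol desorb solution and absorbance read at 540 nm. Student's t-test, p<0.05.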

Data set [9] relates to Heart. The experiment in a line: Cardiotoxicity in Langendorff-perfused Sprague-Dawley rat heart assessed as effect on QTc interval time at 0.1 uM by ECG analysis (reference value: 150.5 +/-5.5 milliseconds). In kind it is toxicity, tissue-based.
Data set [10] is filed under the species Homo sapiens. The experiment in a line: Antifibrotic activity in TGF-beta1-induced human Lung parenchyma assessed as inhibition of HDAC6 mRNA expression at 4.1 uM incubated upto 7 days by qRT-PCR analysis. In kind it is functional. Particulars: time <= 7.0 day. In a few lines:
(§3)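 Human lung parenchyma pieces (2 mm³) cultured in DMEM with TGF-β1 (10 ng/mL) plus compound at 0.41 or 4.1 μM or vehicle (0.1% DMSO). Tissue collected on day 7, homogenized, total RNA purified, then qRT-PCR for HDAC6, collagen I, collagen III, αSMA and fibronectin. Relative expression by the 2^-Ct method; n=3, paired t test.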
A general note: Real-time PCR tracks product formation cycle by cycle.

Data set [11] has as its system Heart. The experiment in a line: Cardiotoxicity in Langendorff-perfused Sprague-Dawley rat heart assessed as effect on HR at 10 uM by ECG analysis (reference value: 235.7 +/-8.3 bpm). The format is toxicity, tissue-based.
Data set [12] has as its system Heart. Put plainly: Cardiotoxicity in Langendorff-perfused Sprague-Dawley rat heart assessed as effect on HR at 0.1 uM by ECG analysis (reference value: 235.7 +/-8.3 bpm). The format is toxicity, tissue-based.
Data set [13] relates to Heart. Put plainly: Cardiotoxicity in Langendorff-perfused Sprague-Dawley rat heart assessed as effect on QT interval time at 0.1 uM by ECG analysis (reference value: 76.2 +/-2.9 milliseconds). The format is toxicity, tissue-based.
Data set [14] concerns Heart. Put plainly: Cardiotoxicity in Langendorff-perfused Sprague-Dawley rat heart assessed as effect on PQ interval time at 1 uM by ECG analysis (reference value: 43.6 +/-2.5 milliseconds). The format is toxicity, tissue-based.
Data set [15] concerns NIH3T3. The experiment in a line: Cytotoxicity in mouse NIH3T3 cells assessed as reduction in cell viability at 75 uM incubated for 24 hrs by neutral red uptake method based UV/visible spectrophotometer analysis. Particulars: nih3t3, 24 h. The format is toxicity. The gist of the method: as §2
The test system of data set [16] is Heart. The experiment in a line: Cardiotoxicity in Langendorff-perfused Sprague-Dawley rat heart assessed as effect on RR time at 0.01 uM by ECG analysis (reference value: 257.2 +/-8.1 milliseconds). In kind it is toxicity, tissue-based.
A short description of data set [17]: Toxicity in zebra fish embryo at 50 uM […]. The following applies: zebrafish. Also noted: species or system Danio rerio. The gist of the method:
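Wildtype Tübingen zebrafish larvae reared at 28.5 °C (14 h light/10 h dark) in embryo medium with methylene blue. From 3 days old, exposed for 2 days to 1, 10, 25, 50 or 100 µM in embryo medium, or 0.1% DMSO vehicle. 4 larvae per well in 400 µL, 8 larvae per group. Larvae scored for swim bladder inflation and cardiac edema.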

Data set [18] relates to NIH3T3. The experiment in a line: Cytotoxicity in mouse NIH3T3 cells assessed as reduction in cell viability at 50 uM incubated for 24 hrs by neutral red uptake method based UV/visible spectrophotometer analysis. In kind it is toxicity. Particulars: nih3t3, 24 h. The gist of the method:
as §1

The species entered for data set [19] is Homo sapiens. The experiment in a line: Antifibrotic activity in TGF-beta1-induced human Lung parenchyma assessed as inhibition of collagen 3 mRNA expression at 4.1 uM incubated upto 7 days by qRT-PCR analysis. The format is functional. The following applies: time <= 7.0 day. The gist of the method:
as §3

The nature of data set [20]: Cytotoxicity in mouse NIH3T3 cells assessed as reduction in cell viability by measuring toxic concentration incubated for 24 hrs by neutral red uptake method based UV/visible spectrophotometer analysis. In kind it is toxicity. Particulars: read-out: TC50. In a few lines: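 NIH3T3 mouse fibroblasts grown in DMEM with 10% FCS, L-glutamine/penicillin/streptomycin and non-essential amino acids, 37 °C, 5% CO2. DMSO stocks diluted in complete medium, applied to monolayers for 24 h at several concentrations. Viability by Neutral Red uptake: 3 h dye loading, desorb in acetic acid/ethanol, absorbance at 540 nm. Student's t-test, p < 0.05.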

Data set [21] has as its system Heart. Put plainly: Cardiotoxicity in Langendorff-perfused Sprague-Dawley rat heart assessed as effect on HR at 1 uM by ECG analysis (reference value: 235.7 +/-8.3 bpm). In kind it is toxicity, tissue-based.
Data set [22] concerns Heart. Put plainly: Cardiotoxicity in Langendorff-perfused Sprague-Dawley rat heart assessed as effect on QTc interval time at 10 uM by ECG analysis (reference value: 150.5 +/-5.5 milliseconds). The format is toxicity, tissue-based.
The species named for data set [23] is Homo sapiens. The experiment in a line: Antifibrotic activity in TGF-beta1-induced human Lung parenchyma assessed as inhibition of fibronectin mRNA expression at 4.1 uM incubated upto 7 days by qRT-PCR analysis. In kind it is functional. The following applies: time <= 7.0 day. In a few lines:
as §3

Data set [24] deals with Heart. Put plainly: Cardiotoxicity in Langendorff-perfused Sprague-Dawley rat heart assessed as effect on QRS interval time at 1 uM by ECG analysis (reference value: 15.2 +/-0.2 milliseconds). The format is toxicity, tissue-based.

Take `CN1CCC2(CC1)c1ccccc1N(Cc1ccc(C(=O)NO)cc1)C2c1ccccc1F` (racemic): the t1/2 in [1] is reported as 51.68 min. In addition, the solubility (as a rule, how much of the substance goes into solution per volume) in data set [2] was determined as 285 µM (≈ 127 µg/mL).
For `CC1(C)c2ccccc2N(Cc2ccc(C(=O)NO)cc2)C1c1cccnc1` (racemic), the Activity is given as 94% in the data set with NIH3T3 [3]; 87% in the data set with NIH3T3 [4]; 235.4 bpm with Heart [5]; “Non-Toxic” in data set [7]; 98% in the data set with NIH3T3 [8]; 207.9 bpm in the data set with Heart [11]. Further, the Activity in the data set on Heart [12] was 238.1 bpm; with NIH3T3 [15] it was 53%; in [17], “Non-Toxic”; with NIH3T3 [18], 71%; in the data set with Heart [21], 235.4 bpm. The Time in the data set on Heart [6] worked out at 78.1 ms; in the data set on Heart [9] it was 155.1 ms; in the data set on Heart [13] it was 78 ms; in the data set on Heart [14], 44.5 ms; in the data set with Heart [16], 255.9 ms; in the data set with Heart [22], 145.3 ms. In addition, the Time with Heart [24] was determined as 15.8 ms. Further, the outcome in the data set listed under Homo sapiens [10], in the data set filed under Homo sapiens [19] and in the data set listed under Homo sapiens [23] was Active. The CC50 at 24 h in [20] is 75 µM.
